{"source": "paper PMC4750707", "about": "(Antimicrobial Agents and Chemotherapy, 2016)", "key": {"[1]": {"system": "P. aeruginosa", "experiment": "Broth microdilution MIC", "assay_type": "cell-based", "settings": "Pseudomonas aeruginosa", "summary_of_the_method": "(§1)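 MICs by CLSI broth microdilution in cation-adjusted Mueller-Hinton broth. Strains grown in BHI broth at 35°C: E. coli K-12, P. aeruginosa 1771 and S. aureus ATCC 29213. H. influenzae Rd grown in BHI with Haemophilus test medium supplement (hemin and β-NAD, 15 μg/ml each).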"}, "[2]": {"system": "S. aureus", "experiment": "Broth microdilution MIC", "assay_type": "cell-based", "settings": "Staphylococcus aureus, ATCC29213", "summary_of_the_method": "as §1"}, "[3]": {"target": "T1, E. coli PBP1b (Escherichia coli, UniProt P02919)", "T1 sequence (P02919 1-844)": "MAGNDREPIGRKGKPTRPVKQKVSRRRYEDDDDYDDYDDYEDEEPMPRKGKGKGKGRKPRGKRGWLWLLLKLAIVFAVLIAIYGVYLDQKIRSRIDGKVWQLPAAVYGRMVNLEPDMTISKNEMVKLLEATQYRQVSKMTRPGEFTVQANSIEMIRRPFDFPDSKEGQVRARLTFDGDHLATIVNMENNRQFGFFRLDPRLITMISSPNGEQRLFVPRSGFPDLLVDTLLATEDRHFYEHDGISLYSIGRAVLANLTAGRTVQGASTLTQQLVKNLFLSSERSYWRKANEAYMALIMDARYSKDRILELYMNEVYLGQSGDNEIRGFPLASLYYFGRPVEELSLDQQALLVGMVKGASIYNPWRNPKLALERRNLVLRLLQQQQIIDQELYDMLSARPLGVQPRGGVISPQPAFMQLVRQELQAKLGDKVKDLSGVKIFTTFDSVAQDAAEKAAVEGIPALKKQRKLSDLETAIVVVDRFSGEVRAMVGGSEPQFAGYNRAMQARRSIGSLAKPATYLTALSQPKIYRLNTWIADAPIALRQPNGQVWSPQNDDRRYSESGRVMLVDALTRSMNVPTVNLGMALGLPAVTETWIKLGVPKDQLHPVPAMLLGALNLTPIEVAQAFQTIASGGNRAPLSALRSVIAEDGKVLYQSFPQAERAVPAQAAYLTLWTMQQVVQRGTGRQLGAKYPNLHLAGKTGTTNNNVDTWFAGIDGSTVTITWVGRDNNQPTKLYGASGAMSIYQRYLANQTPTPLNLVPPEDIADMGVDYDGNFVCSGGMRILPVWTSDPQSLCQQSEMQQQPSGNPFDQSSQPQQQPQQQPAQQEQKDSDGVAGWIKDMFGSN", "experiment": "PBP competition assay with Bocillin FL", "assay_type": "binding", "summary_of_the_method": "(§2)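 E. coli K-12 or P. aeruginosa 1771 grown in BHI at 35°C to A600 ~1.5. Cells in 50 mM phosphate pH 7.0 were French-pressed; membranes pelleted at 150,000 × g. Membranes (10–20 μg protein) were pre-incubated with test compound 10 min at 30°C, then Bocillin FL (100 μM final) 20 min. SDS-PAGE, fluorescence scan. IC50 in μg/ml from ≥8 concentrations versus no-drug control.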"}, "[4]": {"target": "T2, E. coli PBP3 (Escherichia coli, UniProt P0AD68)", "T2 sequence (P0AD68 1-588)": "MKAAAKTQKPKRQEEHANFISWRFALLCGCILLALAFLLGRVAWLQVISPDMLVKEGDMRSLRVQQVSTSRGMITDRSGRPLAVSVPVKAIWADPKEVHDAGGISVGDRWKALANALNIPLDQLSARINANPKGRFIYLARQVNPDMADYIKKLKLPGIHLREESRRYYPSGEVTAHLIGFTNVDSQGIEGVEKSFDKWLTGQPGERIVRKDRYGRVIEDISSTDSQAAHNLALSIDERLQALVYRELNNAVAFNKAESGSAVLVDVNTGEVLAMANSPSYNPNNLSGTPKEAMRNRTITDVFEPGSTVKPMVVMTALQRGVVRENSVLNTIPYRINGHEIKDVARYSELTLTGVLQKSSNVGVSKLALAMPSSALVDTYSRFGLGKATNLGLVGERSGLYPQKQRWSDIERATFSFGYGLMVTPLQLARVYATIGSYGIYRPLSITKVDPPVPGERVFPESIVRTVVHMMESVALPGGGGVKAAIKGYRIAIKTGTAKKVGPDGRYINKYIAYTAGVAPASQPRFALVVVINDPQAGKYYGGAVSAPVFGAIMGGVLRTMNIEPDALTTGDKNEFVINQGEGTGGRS", "experiment": "PBP competition assay with Bocillin FL", "assay_type": "binding", "summary_of_the_method": "as §2"}, "[5]": {"system": "E. coli PBP5/6", "experiment": "PBP competition assay with Bocillin FL", "assay_type": "binding, Escherichia coli", "settings": "E. coli K-12 membranes; Bocillin FL 100 μM", "summary_of_the_method": "as §2"}, "[6]": {"target": "P. aeruginosa PBP1a (Pseudomonas aeruginosa, UniProt Q07806)", "sequence (Q07806 whole entry)": "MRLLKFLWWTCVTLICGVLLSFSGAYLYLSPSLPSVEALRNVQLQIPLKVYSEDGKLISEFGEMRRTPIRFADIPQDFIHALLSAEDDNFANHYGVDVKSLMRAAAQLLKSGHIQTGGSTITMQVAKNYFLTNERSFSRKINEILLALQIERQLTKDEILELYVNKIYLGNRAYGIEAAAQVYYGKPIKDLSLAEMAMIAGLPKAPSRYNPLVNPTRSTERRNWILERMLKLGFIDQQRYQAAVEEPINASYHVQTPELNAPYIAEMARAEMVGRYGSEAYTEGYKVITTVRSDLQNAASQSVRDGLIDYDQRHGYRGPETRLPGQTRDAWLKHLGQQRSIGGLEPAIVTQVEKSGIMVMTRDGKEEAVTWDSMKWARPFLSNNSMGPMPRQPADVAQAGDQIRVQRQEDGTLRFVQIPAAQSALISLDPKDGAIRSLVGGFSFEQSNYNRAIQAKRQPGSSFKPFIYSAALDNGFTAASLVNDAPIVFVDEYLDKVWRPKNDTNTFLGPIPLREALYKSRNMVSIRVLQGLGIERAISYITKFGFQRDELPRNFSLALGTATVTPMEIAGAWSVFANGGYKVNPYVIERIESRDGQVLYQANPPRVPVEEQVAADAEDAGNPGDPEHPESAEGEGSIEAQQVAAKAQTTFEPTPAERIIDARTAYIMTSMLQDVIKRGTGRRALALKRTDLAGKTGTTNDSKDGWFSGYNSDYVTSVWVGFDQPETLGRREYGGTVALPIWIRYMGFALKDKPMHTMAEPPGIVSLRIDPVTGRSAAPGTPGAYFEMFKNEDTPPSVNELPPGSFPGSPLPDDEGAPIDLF", "experiment": "PBP competition assay with Bocillin FL", "assay_type": "binding", "summary_of_the_method": "as §2"}, "[7]": {"target": "P. aeruginosa PBP3 (Pseudomonas aeruginosa, UniProt G3XD46)", "sequence (G3XD46 whole entry)": "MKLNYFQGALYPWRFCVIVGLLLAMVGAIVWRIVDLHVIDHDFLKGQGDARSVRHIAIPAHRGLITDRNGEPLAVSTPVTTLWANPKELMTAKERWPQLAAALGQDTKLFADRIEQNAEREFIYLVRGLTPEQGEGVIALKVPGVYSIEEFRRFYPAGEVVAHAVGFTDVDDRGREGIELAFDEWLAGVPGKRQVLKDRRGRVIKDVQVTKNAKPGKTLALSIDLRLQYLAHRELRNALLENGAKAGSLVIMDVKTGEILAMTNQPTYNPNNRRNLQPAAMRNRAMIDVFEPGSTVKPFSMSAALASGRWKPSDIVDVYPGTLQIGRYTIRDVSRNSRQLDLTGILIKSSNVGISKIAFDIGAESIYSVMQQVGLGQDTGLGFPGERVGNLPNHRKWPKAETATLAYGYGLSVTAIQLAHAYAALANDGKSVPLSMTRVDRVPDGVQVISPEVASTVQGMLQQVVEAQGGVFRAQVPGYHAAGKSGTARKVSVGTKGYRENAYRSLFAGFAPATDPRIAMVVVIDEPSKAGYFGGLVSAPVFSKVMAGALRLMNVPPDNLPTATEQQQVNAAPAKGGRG", "experiment": "PBP competition assay with Bocillin FL", "assay_type": "binding"}, "[8]": {"target": "S. aureus PBP2 (Staphylococcus aureus, UniProt Q9R744)", "sequence (Q9R744 1-727)": "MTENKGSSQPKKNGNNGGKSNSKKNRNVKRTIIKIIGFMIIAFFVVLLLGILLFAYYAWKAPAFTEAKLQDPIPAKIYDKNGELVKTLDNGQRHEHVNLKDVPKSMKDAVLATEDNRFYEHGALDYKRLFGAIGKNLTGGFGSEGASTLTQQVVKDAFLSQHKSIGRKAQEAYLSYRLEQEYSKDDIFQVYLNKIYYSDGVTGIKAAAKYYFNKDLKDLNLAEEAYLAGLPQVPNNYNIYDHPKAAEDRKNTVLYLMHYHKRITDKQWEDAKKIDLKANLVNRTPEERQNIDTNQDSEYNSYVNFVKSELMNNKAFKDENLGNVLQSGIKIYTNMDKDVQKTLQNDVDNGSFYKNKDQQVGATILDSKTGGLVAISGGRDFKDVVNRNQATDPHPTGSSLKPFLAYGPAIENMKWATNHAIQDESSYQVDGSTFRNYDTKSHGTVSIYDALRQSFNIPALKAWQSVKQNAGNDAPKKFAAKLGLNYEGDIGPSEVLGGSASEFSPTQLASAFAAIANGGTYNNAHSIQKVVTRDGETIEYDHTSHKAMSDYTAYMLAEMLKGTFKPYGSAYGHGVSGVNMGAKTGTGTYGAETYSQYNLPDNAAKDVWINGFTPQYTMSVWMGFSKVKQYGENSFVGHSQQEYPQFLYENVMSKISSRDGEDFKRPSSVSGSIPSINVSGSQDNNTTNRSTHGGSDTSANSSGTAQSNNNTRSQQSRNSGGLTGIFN", "experiment": "PBP competition assay with Bocillin FL", "assay_type": "binding", "summary_of_the_method": "(§3)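 S. aureus ATCC 29213 membranes were prepared in KPN buffer pH 7.5. Lysis used lysostaphin 400 μg/ml for 1 h at 37°C plus protease inhibitors, DNase and RNase, then French press. Membranes (10–20 μg protein) received test compound for 10 min at 30°C, then Bocillin FL 100 μM final for 20 min. SDS-PAGE band volumes; IC50 from three assays of six concentrations versus no-drug control.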"}, "[9]": {"target": "S. aureus PBP3 (Staphylococcus aureus, UniProt Q9XDB3)", "sequence (Q9XDB3 1-691)": "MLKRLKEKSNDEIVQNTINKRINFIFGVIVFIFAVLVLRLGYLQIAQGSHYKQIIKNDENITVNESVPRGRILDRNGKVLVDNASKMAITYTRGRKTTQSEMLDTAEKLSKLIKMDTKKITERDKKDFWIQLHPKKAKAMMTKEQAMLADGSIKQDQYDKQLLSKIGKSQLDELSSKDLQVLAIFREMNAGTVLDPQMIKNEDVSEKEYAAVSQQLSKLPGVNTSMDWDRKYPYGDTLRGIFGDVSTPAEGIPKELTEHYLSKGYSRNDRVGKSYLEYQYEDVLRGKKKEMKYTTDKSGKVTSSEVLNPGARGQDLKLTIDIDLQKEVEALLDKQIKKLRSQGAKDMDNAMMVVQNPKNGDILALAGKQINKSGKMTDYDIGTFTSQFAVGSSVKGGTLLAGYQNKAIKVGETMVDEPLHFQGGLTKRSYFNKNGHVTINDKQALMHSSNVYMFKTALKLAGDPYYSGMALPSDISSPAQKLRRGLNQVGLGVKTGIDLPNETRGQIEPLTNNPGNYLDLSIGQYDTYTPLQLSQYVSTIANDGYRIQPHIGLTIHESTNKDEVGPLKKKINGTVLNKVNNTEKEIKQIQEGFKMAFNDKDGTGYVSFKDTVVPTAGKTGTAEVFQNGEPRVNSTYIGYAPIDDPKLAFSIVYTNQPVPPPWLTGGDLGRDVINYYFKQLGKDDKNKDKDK", "experiment": "PBP competition assay with Bocillin FL", "assay_type": "binding", "summary_of_the_method": "as §3"}, "[10]": {"target": "T3, S. aureus PBP4 (Staphylococcus aureus, UniProt P72355)", "T3 sequence (P72355 25-431)": "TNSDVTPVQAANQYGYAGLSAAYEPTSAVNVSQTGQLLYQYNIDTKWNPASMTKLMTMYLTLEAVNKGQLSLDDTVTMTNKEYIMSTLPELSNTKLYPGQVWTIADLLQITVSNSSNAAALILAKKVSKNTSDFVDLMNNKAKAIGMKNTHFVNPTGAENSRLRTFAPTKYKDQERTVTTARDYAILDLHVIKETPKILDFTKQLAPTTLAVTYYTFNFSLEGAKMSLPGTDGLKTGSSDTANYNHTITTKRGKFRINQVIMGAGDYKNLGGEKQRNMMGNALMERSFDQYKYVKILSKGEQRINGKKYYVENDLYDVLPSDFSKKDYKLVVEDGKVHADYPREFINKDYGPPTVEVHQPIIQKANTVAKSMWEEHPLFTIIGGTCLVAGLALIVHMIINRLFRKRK", "experiment": "PBP competition assay with Bocillin FL", "assay_type": "binding"}}}
{"molecule": "NC(=O)[C@@H]1CC[C@@H]2CN1C(=O)N2OS(=O)(=O)O", "note": "[AVI, avibactam]", "values": [{"measurement": "MIC", "setting": "[1]", "value": "> 128", "unit": "µg/mL"}, {"measurement": "MIC", "setting": "[2]", "value": 256, "unit": "µg/mL"}, {"measurement": "IC50", "setting": "[3]", "value": "> 49", "unit": "µM"}, {"measurement": "IC50", "setting": "[4]", "value": "> 49", "unit": "µM"}, {"measurement": "Relative binding (IC50) for PBP 5/6", "setting": "[5]", "value": ">13", "unit": "µg/mL"}, {"measurement": "IC50", "setting": "[6]", "value": "> 49", "unit": "µM"}, {"measurement": "IC50", "setting": "[7]", "value": 6.79, "unit": "µM"}, {"measurement": "IC50", "setting": "[8]", "value": 192, "unit": "µM"}, {"measurement": "IC50", "setting": "[9]", "value": 588, "unit": "µM"}, {"measurement": "IC50", "setting": "[10]", "value": "> 965", "unit": "µM"}]}
{"molecule": "CC1(C)S[C@@H]2[C@H](/N=C/N3CCCCCC3)C(=O)N2[C@H]1C(=O)O", "note": "[MEC, amdinocillin]", "values": [{"measurement": "IC50", "setting": "[3]", "value": "> 39.9", "unit": "µM"}, {"measurement": "IC50", "setting": "[4]", "value": "> 39.9", "unit": "µM"}, {"measurement": "IC50", "setting": "[6]", "value": "> 39.9", "unit": "µM"}]}
{"molecule": "CC(C)(O/N=C(\\C(=O)N[C@@H]1C(=O)N2C(C(=O)[O-])=C(C[n+]3ccccc3)CS[C@H]12)c1csc(N)n1)C(=O)O", "note": "[CAZ, ceftazidime]", "values": [{"measurement": "MIC", "setting": "[1]", "value": 4, "unit": "µg/mL"}, {"measurement": "MIC", "setting": "[2]", "value": 16, "unit": "µg/mL"}, {"measurement": "IC50", "setting": "[3]", "value": 14.6, "unit": "µM"}, {"measurement": "IC50", "setting": "[4]", "value": 0.366, "unit": "µM"}, {"measurement": "Relative binding (IC50) for PBP 5/6", "setting": "[5]", "value": ">25", "unit": "µg/mL"}, {"measurement": "IC50", "setting": "[6]", "value": 0.348, "unit": "µM"}, {"measurement": "IC50", "setting": "[7]", "value": 0.0732, "unit": "µM"}, {"measurement": "IC50", "setting": "[8]", "value": 1.28, "unit": "µM"}, {"measurement": "IC50", "setting": "[9]", "value": "> 14.6", "unit": "µM"}, {"measurement": "IC50", "setting": "[10]", "value": "> 14.6", "unit": "µM"}, {"measurement": "Binding to S. aureus PBP4 revealed by reduction of Bocillin FL labeling", "setting": "[10]; S. aureus membranes, in presence of avibactam fixed at 4 μg/ml", "value": "affinity for PBP4 was much lower"}]}
